Series [1] concerns Mus musculus. Nature of the series: Hepatotoxicity in Balb/c mouse infected with Trypanosoma cruzi MHOM/Pe/2011/Arequipa DTU 5 trypamastigotes assessed as change in alkaline phosphatase level at […], po once daily for 5 consecutive days starting from day 75 post infection measured on day 81 post infection by biochemical analysis relative to control. Format: toxicity, organism-based. To be noted: in vivo. The procedure, abridged: (§1)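 Serum clinical chemistry in Arequipa-infected female BALB/c mice. Oral 20 mg·kg-1 per day for 5 days, started day 10 or day 75 pi. Samples taken at day 16 pi or day 81 pi, and on necropsy day. Markers: CK-MB and LDH (U/L), AST, ALT and alkaline phosphatase (U/L), total bilirubin. Results scored relative to infected untreated controls; uninfected reference n = 15.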

In series [2] the test system is Trypanosoma cruzi. Nature of the series: Antitrypanosomal activity against Trypanosoma cruzi MHOM/Pe/2011/Arequipa DTU 5 trypamastigotes infected in Balb/c mouse assessed as reduction in parasitaemia reactivation in esophagus tissue at 100 mg/kg, po pretreated once daily for 5 consecutive days starting from day 75 post infection followed by cyclophosphamide-induced immunosuppression on day 100 post infection every 4 days for a maximum of 3 doses measured on day 127 post infection by PCR method. Format: functional. The arrangement: scale not given: the % may be the effect or the level left. Summed up:
(§2)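 Necropsy on day 127 pi after oral treatment and cyclophosphamide immunosuppression. Tissue DNA was amplified by PCR targeting the ~300 bp T. cruzi SOD gene, 200 nM each primer, 30 cycles with 55.5 °C annealing. Products run on 2 % agarose; positive organs counted out of six mice.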

Series [3] relates to Mus musculus. The series can be described thus: Hepatotoxicity in Balb/c mouse infected with Trypanosoma cruzi MHOM/Pe/2011/Arequipa DTU 5 trypamastigotes assessed as increase in ratio of serum ALT to GPT level at […], po once daily for 5 consecutive days starting from day 75 post infection measured on day 127 post infection by biochemical analysis relative to control. Format: toxicity, organism-based. As to conditions: in vivo.

Series [4] relates to Mus musculus. The series can be described thus: Hepatotoxicity in Balb/c mouse infected with Trypanosoma cruzi MHOM/Pe/2011/Arequipa DTU 5 trypamastigotes assessed as increase in ratio of serum ALT to GPT level at […], po once daily for 5 consecutive days starting from day 10 post infection measured on day 127 post infection by biochemical analysis relative to control. The series is classed as toxicity, organism-based. To be noted: in vivo.

Series [5] has as its system Mus musculus. Nature of the series: Hepatotoxicity in Balb/c mouse infected with Trypanosoma cruzi MHOM/Pe/2011/Arequipa DTU 5 trypamastigotes assessed as increase in alkaline phosphatase level at 20 mg/kg, po once daily for 5 consecutive days starting from day 75 post infection measured on day 81 post infection by biochemical analysis relative to control. As to conditions: in vivo. Format: toxicity, organism-based.

The test system of series [6] is Mus musculus. Nature of the series: Hepatotoxicity in Balb/c mouse infected with Trypanosoma cruzi MHOM/Pe/2011/Arequipa DTU 5 trypamastigotes assessed as increase in ratio of serum AST to GOT level at 20 mg/kg, po once daily for 5 consecutive days starting from day 10 post infection measured on day 16 post infection by biochemical analysis relative to control. The series is classed as toxicity, organism-based. As to conditions: in vivo.

For series [7], the system named is Mus musculus. The series can be described thus: Cardiotoxicity in Balb/c mouse infected with Trypanosoma cruzi MHOM/Pe/2011/Arequipa DTU 5 trypamastigotes assessed as change in ratio of creatine kinase in muscle to brain at 20 mg/kg, po once daily for 5 consecutive days starting from day 75 post infection measured on day 127 post infection by biochemical analysis relative to control. Format: toxicity, organism-based. As to conditions: in vivo. Summed up: as §1

The test system of series [8] is Mus musculus. Nature of the series: Toxicity in Balb/c mouse assessed as reduction in body mass at 20 mg/kg, po once daily for 5 consecutive days starting from day 75 post infection relative to control. The arrangement: scale not given: the % may be the effect or the level left. The series is classed as organism-based. As to conditions: in vivo.
In series [9] the test system is Trypanosoma cruzi. The series can be described thus: Antitrypanosomal activity against Trypanosoma cruzi MHOM/Pe/2011/Arequipa DTU 5 trypamastigotes infected in Balb/c mouse assessed as reduction in parasitaemia reactivation in adipose tissue at 20 mg/kg, po pretreated once daily for 5 consecutive days starting from day 10 post infection followed by cyclophosphamide-induced immunosuppression on day 100 post infection every 4 days for a maximum of 3 doses measured on day 127 post infection by PCR method. The series is classed as functional. Also noted: scale not given: the % may be the effect or the level left. Summed up: as §2

Series [10] relates to Trypanosoma cruzi. Nature of the series: Antitrypanosomal activity against Trypanosoma cruzi MHOM/Pe/2011/Arequipa DTU 5 trypamastigotes infected in Balb/c mouse assessed as reduction in parasitaemia reactivation in adipose tissue at 20 mg/kg, po pretreated once daily for 5 consecutive days starting from day 75 post infection followed by cyclophosphamide-induced immunosuppression on day 100 post infection every 4 days for a maximum of 3 doses measured on day 127 post infection by PCR method. The series is classed as functional. The arrangement: scale not given: the % may be the effect or the level left. As to conditions: pooled result: one value given for 9 cell lines, strains, targets or settings. The procedure, abridged: as §2

The subject of series [11] is Trypanosoma cruzi. Nature of the series: Antitrypanosomal activity against Trypanosoma cruzi MHOM/Pe/2011/Arequipa DTU 5 trypamastigotes infected in Balb/c mouse assessed as reduction in Ig-G level in serum at 20 mg/kg, po once daily for 5 consecutive days starting from day 75 post infection measured on day 81 post infection by ELISA. The series is classed as functional, organism-based. The procedure, abridged:
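Female BALB/c mice (8-10 weeks, 20-25 g), six per group, infected i.p. with 5 x 10^5 Arequipa bloodstream trypomastigotes. Compound was given orally once daily for 5 days from day 10 or day 75 pi, at 20 mg·kg-1 per day in 5 % DMSO/0.5 % HPMC. Anti-T. cruzi IgG in serum was measured by ELISA with Fe-SOD antigen, read as OD 490 nm.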

Series [12] has as its system Mus musculus. The series can be described thus: Hepatotoxicity in Balb/c mouse infected with Trypanosoma cruzi MHOM/Pe/2011/Arequipa DTU 5 trypamastigotes assessed as increase in total bilirubin level at 20 mg/kg, po once daily for 5 consecutive days starting from day 10 post infection measured on day 127 post infection by biochemical analysis relative to control. Format: toxicity, organism-based. To be noted: in vivo.

Series [13] deals with Mus musculus. Nature of the series: Nephrotoxicity in Balb/c mouse infected with Trypanosoma cruzi MHOM/Pe/2011/Arequipa DTU 5 trypamastigotes assessed as decrease in urea level in serum at 20 mg/kg, po once daily for 5 consecutive days starting from day 10 post infection measured on day 127 post infection by biochemical analysis relative to control. To be noted: in vivo. Also noted: scale not given: the % may be the effect or the level left. The series is classed as toxicity, organism-based.

For series [14], the system named is Mus musculus. Nature of the series: Hepatotoxicity in Balb/c mouse infected with Trypanosoma cruzi MHOM/Pe/2011/Arequipa DTU 5 trypamastigotes assessed as increase in ratio of serum AST to GOT level at 20 mg/kg, po once daily for 5 consecutive days starting from day 10 post infection measured on day 127 post infection by biochemical analysis relative to control. The series is classed as toxicity, organism-based. As to conditions: in vivo.

The test system of series [15] is Mus musculus. The series can be described thus: Nephrotoxicity in Balb/c mouse infected with Trypanosoma cruzi MHOM/Pe/2011/Arequipa DTU 5 trypamastigotes assessed as decrease in urea level in serum at 20 mg/kg, po once daily for 5 consecutive days starting from day 10 post infection measured on day 16 post infection by biochemical analysis relative to control. Format: toxicity, organism-based. Also noted: scale not given: the % may be the effect or the level left. To be noted: in vivo.

The test system of series [16] is Mus musculus. Nature of the series: Hepatotoxicity in Balb/c mouse infected with Trypanosoma cruzi MHOM/Pe/2011/Arequipa DTU 5 trypamastigotes assessed as change in ratio of serum […] to GPT level at 100 mg/kg, po once daily for 5 consecutive days starting from day 10 post infection measured on day 127 post infection by biochemical analysis relative to control. The series is classed as toxicity, organism-based. As to conditions: in vivo.

Series [17] deals with Mus musculus. Nature of the series: Nephrotoxicity in Balb/c mouse infected with Trypanosoma cruzi MHOM/Pe/2011/Arequipa DTU 5 trypamastigotes assessed as increase in urea level in serum at […], po once daily for 5 consecutive days starting from day 10 post infection measured on day 127 post infection by biochemical analysis relative to control. To be noted: in vivo. Format: toxicity, organism-based.

The subject of series [18] is Trypanosoma cruzi. Nature of the series: Antitrypanosomal activity against Trypanosoma cruzi MHOM/Pe/2011/Arequipa DTU 5 epimastigotes assessed as effect on parasite glycolytic pathway by measuring decrease in succinate excretion at IC25 after 72 hrs by 1H NMR method. Format: functional, organism-based. The procedure, abridged:
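Arequipa epimastigotes exposed at IC25 for 72 h alongside an untreated control. Excreted catabolites were analysed by 1H NMR, and each peak is reported as % variation versus the control. Three separate determinations.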

Results on four molecules are retold here after ChEMBL document CHEMBL4118256, “Second Generation of Mannich Base-Type Derivatives with in Vivo Activity against Trypanosoma cruzi” (J Med Chem, 2018).

Calls of active or inactive are those of the source. No cut-off for these calls is given here.

As for `COc1ccc(C(=O)CCN2CCN(c3ccc(Cl)cc3)CC2)cc1`, the Activity in the series on Mus musculus [1] was under 10%; in the series with Trypanosoma cruzi [2], 78%.
As for `COc1ccc(C(=O)CCN2CCN(c3ccc([N+](=O)[O-])cc3)CC2)cc1`, the Activity result in the series with Mus musculus [3] is “<= 10%”; in the series on Mus musculus [4], “<= 30%”.
With `O=C(Cn1ccnc1[N+](=O)[O-])NCc1ccccc1` [BENZNIDAZOLE], the Activity is on record as over 40% in the series with Mus musculus [5]; over 40% in the series on Mus musculus [6]; under 10% in the series with Mus musculus [7]; over 10% in the series on Mus musculus [8]; 33% in the series with Trypanosoma cruzi [9]; 55% in the series with Trypanosoma cruzi [10]. The Activity result in the series on Mus musculus [12] is on record as “<= 10%”; in the series with Mus musculus [13] it was “<= 30%”; in the series with Mus musculus [14] it was over 40%; in the series on Mus musculus [15], “<= 30%”. The result in the series with Trypanosoma cruzi [11] was inactive.
Turning to `COc1ccc(C(=O)CCN2CCN(c3ccc(F)cc3)CC2)cc1`, the results for the Activity in the series with Mus musculus [16] and with Mus musculus [17] were under 10% and “<= 10%”, respectively. In addition, the result in the series with Trypanosoma cruzi [18] was Active.
